# PTEN del growth = PTEN-deleted cell growth suppression; viability, % at 10 µM; AID 827; 140,000 compounds, 1.2% hits; HCT116 PTEN-null viability, CellTiter-Glo, 60 h; stronger effect = lower value;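 active = viability at or below a set limit, 4 SD under the median of all tested compounds, cut at about 3.7% in these data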;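 also: PTEN knockout HCT116 line with beta catenin targeted HCT116 as companion control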
# TNAP inh hiacc = blocks human TNAP under high phosphate acceptor concentration; inhibition, % at 20 µM; 200,000 compounds, 0.03% hits; purified TNAP, CDP-star luminescence, 1 M DEA; P05186;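 active = over 50% inhibition of tissue-nonspecific alkaline phosphatase at 20 µM in the single-dose screen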;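 also: plate controls were DMSO wells for no effect and EDTA-quenched wells as full inhibition for full effect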
# Target sequence (P05186 whole entry, looked up): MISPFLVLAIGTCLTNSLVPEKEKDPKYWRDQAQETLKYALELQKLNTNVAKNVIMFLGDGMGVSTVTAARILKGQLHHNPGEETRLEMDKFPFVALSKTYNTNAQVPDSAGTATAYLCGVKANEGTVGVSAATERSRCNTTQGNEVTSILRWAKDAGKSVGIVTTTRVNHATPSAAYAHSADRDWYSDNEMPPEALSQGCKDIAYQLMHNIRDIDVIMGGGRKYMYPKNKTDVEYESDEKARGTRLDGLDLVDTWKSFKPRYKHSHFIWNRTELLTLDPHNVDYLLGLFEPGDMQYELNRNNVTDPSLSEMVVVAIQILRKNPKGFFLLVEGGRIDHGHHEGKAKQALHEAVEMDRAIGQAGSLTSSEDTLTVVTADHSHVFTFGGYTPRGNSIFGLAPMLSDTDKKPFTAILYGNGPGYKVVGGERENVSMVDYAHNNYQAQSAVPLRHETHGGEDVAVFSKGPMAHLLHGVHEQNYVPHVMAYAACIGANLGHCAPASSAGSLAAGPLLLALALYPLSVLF
# HCT116 bCat-KO = beta-catenin-lacking colon tumor cell growth suppression; AID 818; viability, % at 10 µM; HCT116 beta-catenin knockout viability, CellTiter-Glo, 60 h; stronger effect = lower value; 140,000 compounds, 1.5% hits;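 active = viability at or under a set limit, the compound median less 4 SD, cut at about 6% in these data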;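 also: 0% = Hyamine 1622 control at 20 µM and 100% = untreated cell control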
# TNAP act hi DEA = increases human TNAP activity under high phosphate acceptor concentration; activation factor at 20 µM; AID 1136; P05186; 200,000 tested, under 10 active; purified TNAP, CDP-star luminescence, 1 M DEA, 30 min; stronger effect = higher value; 0 = EDTA background, 1 = DMSO-only activity;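 active = activation factor at least 2 at 20 µM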
#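 system = human TNAP | amount = enzyme diluted 1/800 final | reagent = 100 µM CDP-star substrate | signal = luminescent substrate turnover signal | dosing = one dose, 20 µM | benchmarks = EDTA negative control, DMSO positive control | measure = activation factor | timing = 30 min reaction, room temperature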
# L major viab = inhibitors of Leishmania major promastigote growth; Leishmania major promastigotes, resazurin fluorescence viability; inhibition, % at 10 µM; 200,000 compounds, 9% hits; AID 1063; in the data active = inhibition above about 50%;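 also: promastigotes grown with compound for 44 hours at 28 °C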
# TNAP inh no acc = inhibitors of human TNAP without phosphate acceptor; P05186; purified TNAP, CDP-star luminescence, 30 min; inhibition, % at 20 µM; 200,000 compounds, 0.26% hits;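 active = tissue-nonspecific alkaline phosphatase inhibition above about 50% at 20 µM in the single-dose screen, limit read from the data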;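 also: 0% = DMSO negative control and 100% = EDTA positive control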
# An asterisk follows results filed as active; · = not tested or not shown. An excerpt weighted towards active compounds, which were near 9.6% of everything screened.
SMILES,PTEN del growth,TNAP inh hiacc,HCT116 bCat-KO,TNAP act hi DEA,L major viab,TNAP inh no acc
CC1(C)CC(=O)C2=C(C1)N(Cc1ccccc1)C(=O)C2(O)C(F)(F)F (stereo not given),99.2,1.2,93.8,1,65.5*,-7.5
COC(=O)COc1ccc(/C=N/NC(=O)c2ccc(N(Cc3ccccc3)S(C)(=O)=O)cc2)cc1,92.6,5.2,89.8,0.9,58.4*,-3.8
Cc1nn(CC(=O)OC(C)C(=O)Nc2ccccc2[N+](=O)[O-])c(C)c1[N+](=O)[O-] (stereo not given),94.7,0.8,88.6,1,-1.3,-14.3
Cc1ccc(O)c(CCc2ccc(O)cc2)n1,·,-1.1,·,1,-3.3,-5.1
CCOC(=O)C1C(C(=O)NN)C1C(=O)Nc1ccccc1 (stereo not given),·,-2.2,·,1,2.2,-5.2
CC(NC(=O)C(Cc1ccccc1)NC(=O)c1ccccc1)C(=O)O (stereo not given),96.8,-4.0,92.1,1,84.8*,-11.0
CCCN(CCC)CCCNc1ccc(C(=O)Nc2cccc(OC)c2)cc1[N+](=O)[O-],·,12.5,·,0.9,97.5*,12.4
Cc1ccc2c(c1)c1c3n2CCN(C(=O)C2CC2)C3CCC1 (stereo not given),89.5,3.3,82.8,1,-5.2,-4.1
CCN(CC)S(=O)(=O)c1ccc(N2CCCC2)c(NS(=O)(=O)c2ccccc2)c1,87.7,-4.2,94.2,1,62.5*,4.7
Cc1nn(CC(O)CN2c3ccccc3Sc3ccccc32)c(C)c1Br (stereo not given),51.9,-5.8,65.2,1.1,64.4*,2.0
COCCNC(=O)C(c1cccnc1)N(Cc1ccc(C)cc1)C(=O)Cn1nnc2ccccc21 (stereo not given),·,-2.7,·,1,4.0,-10.2
Cc1nc(C(=O)N2CCc3c([nH]c4ccccc34)C2c2ccccn2)cs1 (stereo not given),·,0.3,·,1,9.3,-4.2
CN(C)C(=O)c1cn(-c2ccccc2)nc1-c1cccs1,95.8,-4.0,98.4,1,54.0*,-14.9
CCNC(=S)Nc1ccc(Cl)c([N+](=O)[O-])c1,·,-7.4,·,1.1,2.5,-18.9
Cc1ccc2sc(N(CCCN(C)C)C(=O)c3ccc(S(=O)(=O)N(C)C)cc3)nc2c1C,·,0.6,·,1,73.6*,5.1
COc1ccc(OC)c(-n2c(=S)[nH]c3cc(C(=O)N4CCN(c5ccccc5)CC4)ccc3c2=O)c1,·,-1.9,·,1,-4.4,-9.7
Oc1ccc(Cl)cc1C=Nc1ccccc1Br,96.6,-0.6,97.2,1,-10.1,7.7
O=C(CSc1ncn[nH]1)CSc1ncn[nH]1,·,-3.4,·,1,-3.1,-78.1
O=C(Nc1cccc(Cl)c1)C1=Cc2cc(Cl)ccc2OC1,61.9,-1.2,74.7,1,-2.7,-3.2
CCC(NC(=O)N(Cc1ccccc1)Cc1ccc2c(c1)OCO2)(C(F)(F)F)C(F)(F)F,89.9,-1.6,91.9,1,67.0*,-5.0
CN1C(=O)/C(=C/c2ccccc2OCc2cccc(F)c2)N(C)C1=S,76.2,1.3,80.3,1,80.2*,-0.2
c1ccc(N2CCN(c3nc(-c4ccccn4)nc4ccccc34)CC2)cc1,10.5,-4.7,9.7,1,100.2*,-2.2
Cc1ccc(CNC(=O)CCC2CCCN(C(=O)CCC(F)(F)F)C2)o1 (stereo not given),·,-5.3,·,1.1,-6.2,-12.6
O=C(NCCN1CCN(c2ccccc2)CC1)c1cccn2c(=O)c3ccccc3nc12,48.7,7.8,52.8,0.9,3.1,-7.4
O=C(NC1CCCCC1)Sc1ccc(Cl)cc1,32.7,0.1,66.1,1,63.5*,10.3
COC(=O)c1ccc(NC(=O)C(=O)N2CCN(C(=S)Nc3ccc(OC)cc3)CC2)cc1,94.1,2.2,87.4,1,31.2,-11.3
Cc1ccc(-c2cc(C(=O)O)n(-c3ccc(S(N)(=O)=O)cc3)n2)cc1,·,3.7,·,1,-6.0,0.9
COc1cc(C2NC(=S)NC(C)=C2C(=O)Nc2ccc(C)cc2)ccc1O (stereo not given),·,-4.8,·,1,10.6,-2.9
O=C(COC(=O)c1cccc(S(=O)(=O)NCc2ccccc2)c1)NCC1CCCO1 (stereo not given),·,-3.4,·,1,-2.6,-9.7

# Screens deposited in PubChem by several laboratories.
